# Reference: PMC11324745 (Nature Communications, 2024)
# What was measured:
# [1] = target: Polθ-hel (Homo sapiens, UniProt O75417); conditions: cited from earlier work
# [2] = test system: BRCA1-deficient cells; conditions: read-out: IC50 in BRCA1-deficient cells; cited from earlier work
# [3] = test system: Brca1^cc/cc MEFs; test: Colony survival assay, Brca1 cc/cc MEFs; format: cell-based, mouse; conditions: vs Brca1-WT MEFs
# [4] = test system: DLD1 BRCA2-KO (BRCA2 -/-, null) cells; test: Colony survival assay, DLD1 BRCA2-KO; format: cell-based; conditions: DLD1 isogenic pair, vs BRCA2-WT
# Summary of the method: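 Isogenic pairs (DLD1 in RPMI; HCT 116 in DMEM; each with 10% FBS, glutamine, non-essential amino acids) seeded in 24-well plates: 800 cells/well for BRCA-null and 200 cells/well for wild-type. Test compound exposure with medium changed every 2–3 days for 10–12 days. Fixed in water:ethanol:acetic acid 5:4:1, stained with 0.5% crystal violet for 2 h, colonies counted manually. Mean ± S.E.M.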
# [5] = test system: Brca1^Δ11;Δ11 MEFs; conditions: cited from earlier work
# Polθ-hel, sequence (O75417 1-894): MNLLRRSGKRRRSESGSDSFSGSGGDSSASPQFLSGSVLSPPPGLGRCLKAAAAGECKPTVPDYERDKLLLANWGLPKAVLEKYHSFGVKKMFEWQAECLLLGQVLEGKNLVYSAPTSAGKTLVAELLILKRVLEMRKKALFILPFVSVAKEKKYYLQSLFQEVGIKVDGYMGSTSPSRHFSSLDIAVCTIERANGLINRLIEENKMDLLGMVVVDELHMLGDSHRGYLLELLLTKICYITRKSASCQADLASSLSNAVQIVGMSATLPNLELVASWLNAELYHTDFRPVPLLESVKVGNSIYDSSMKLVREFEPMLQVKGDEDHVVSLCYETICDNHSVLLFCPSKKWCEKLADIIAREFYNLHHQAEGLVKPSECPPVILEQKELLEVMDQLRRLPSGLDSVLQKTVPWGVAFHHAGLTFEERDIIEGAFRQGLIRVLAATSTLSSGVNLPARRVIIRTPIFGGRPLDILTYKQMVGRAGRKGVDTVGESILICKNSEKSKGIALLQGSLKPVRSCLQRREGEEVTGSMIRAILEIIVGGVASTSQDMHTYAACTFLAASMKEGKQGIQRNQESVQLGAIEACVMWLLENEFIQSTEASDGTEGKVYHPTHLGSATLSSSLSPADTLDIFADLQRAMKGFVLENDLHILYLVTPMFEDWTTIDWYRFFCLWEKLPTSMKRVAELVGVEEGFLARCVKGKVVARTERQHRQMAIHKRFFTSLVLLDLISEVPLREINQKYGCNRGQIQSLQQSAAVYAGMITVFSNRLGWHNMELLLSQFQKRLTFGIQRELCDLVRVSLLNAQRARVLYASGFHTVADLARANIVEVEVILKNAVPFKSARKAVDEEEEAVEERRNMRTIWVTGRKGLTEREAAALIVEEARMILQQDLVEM
Structure (SMILES),inhibition of Polθ-hel ssDNA binding [1],IC50 [2] [µM],"colony survival, killing of Brca1 cc/cc MEFs [3]","colony survival, killing of BRCA2-KO cells [4]",activity against Brca1 Δ11 MEFs [5]
CO[C@@H]1[C@@H](OC(N)=O)[C@@H](O)[C@H](Oc2ccc3c(O)c(NC(=O)c4ccc(O)c(CC=C(C)C)c4)c(=O)oc3c2C)OC1(C)C [Novobiocin],inhibits Polθ-hel ssDNA binding,50 to 100,no preferential killing of these cells up to 10 μM,selective killing of BRCA2-KO cells at significantly higher concentrations,–
Cc1cccc(N(C)C(=O)[C@@H]2[C@H](O)CCN2c2nc(C)cc(C(F)(F)F)c2C#N)c1 [ART558],–,–,–,–,relatively modest activity
